The subject of test [1] is Mus musculus. Briefly: The compound was evaluated for the mouse active Arthus (MAA) reaction activity for an ip dose of 150 mg/kg in mouse. Format: functional. The note with it: route intraperitoneal. Put shortly: (§1)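 CD-1 mice were sensitized ip with a 1:1 Freund's complete adjuvant emulsion containing BSA in saline, 5 weeks before challenge. Compound was suspended in 1% Na CMC in pyrogen-free saline and given as one ip or oral dose 1 h before skin challenge with BSA. Screening doses were 150 mg/kg ip and 300 mg/kg po, with some at 75 or 50 mg/kg ip. Lesions were excised 3.5 h after challenge and weighed against controls.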

In test [2] the test system is Cavia porcellus. Briefly: The compound was evaluated for the delayed hypersensitivity skin reaction (DHSR) activity after subcutaneous administration; 0/0.
Test [3] relates to Cavia porcellus. In words: Tested in delayed hypersensitivity skin reaction (DHSR) after subcutaneous administration, activity reported as percent inhibition of erythema/induration of lesion; 14/34. Format: functional.
Test [4] relates to Mus musculus. Briefly: The compound was evaluated for the mouse active Arthus (MAA) reaction activity expressed as inhibitory dose after ip administration. The format is functional. The note with it: read-out: ID50 (the source's name). The method in brief: as §1
Test [5] relates to Cavia porcellus. In words: Tested in delayed hypersensitivity skin reaction (DHSR) after subcutaneous administration, activity reported as percent inhibition of erythema/induration of lesion; 7/6. Format: functional. The method in brief: (§2)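 Male Hartley guinea pigs were sensitized with Mycobacterium tuberculosis in Freund's incomplete adjuvant, injected into each hind footpad and subcutaneously at the neck. After 3 weeks, 1.2 μg PPD was given intradermally. Compound in sesame oil was given sc, 3 animals per group, 30 min before and 5 h after PPD; screening dose 50 mg/kg.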

For test [6], the system named is Mus musculus. Briefly: The compound was evaluated for the mouse active Arthus (MAA) reaction activity for peroral dose of 300 mg/kg in mouse; 31-40%. Format: functional. The note with it: route oral. The method in brief: as §1
Test [7] deals with Cavia porcellus. Briefly: Tested in delayed hypersensitivity skin reaction (DHSR) after subcutaneous administration, activity reported as percent inhibition of erythema/induration of lesion; 21/6. The format is functional.
In test [8] the test system is Mus musculus. In words: Inhibition of Mouse Active Arthus reaction following 150 mg/Kg i.p.; 41-60% inhibition. Format: functional. The settings on record: for inhibition in vivo at 150 mg/kg: Mus musculus, ip.
The test system of test [9] is Cavia porcellus. In words: Tested in delayed hypersensitivity skin reaction (DHSR) after subcutaneous administration, activity reported as percent inhibition of erythema/induration of lesion; 15/0. Format: functional.
The test system of test [10] is Cavia porcellus. Briefly: Tested in delayed hypersensitivity skin reaction (DHSR) after subcutaneous administration, activity reported as percent inhibition of erythema/induration of lesion; 2/0. Format: functional.
The test system of test [11] is Mus musculus. In words: Mouse active Arthus (MAA) reaction activity was determined for an ip dose of 150 mg/kg in mouse; 31-40%. Format: functional. The note with it: route intraperitoneal.
For test [12], the system named is Cavia porcellus. Briefly: Tested in delayed hypersensitivity skin reaction (DHSR) after subcutaneous administration, activity reported as percent inhibition of erythema/induration of lesion; 6/12. Format: functional. The method in brief: as §2
Test [13] deals with Cavia porcellus. Briefly: Tested in delayed hypersensitivity skin reaction (DHSR) after subcutaneous administration, activity reported as percent inhibition of erythema/induration of lesion; 22/51. Format: functional.
For test [14], the system named is Cavia porcellus. Briefly: Tested in delayed hypersensitivity skin reaction (DHSR) after subcutaneous administration, activity reported as percent inhibition of erythema/induration of lesion; 8/21. The format is functional. The method in brief: as §2
For test [15], the system named is Cavia porcellus. In words: Tested in delayed hypersensitivity skin reaction (DHSR) after subcutaneous administration, activity reported as percent inhibition of erythema/induration of lesion; 8/11. The format is functional. Put shortly: as §2
The subject of test [16] is Cavia porcellus. Briefly: Tested in delayed hypersensitivity skin reaction (DHSR) after subcutaneous administration, activity reported as percent inhibition of erythema/induration of lesion; 15/7. Format: functional.
Test [17] has as its system Mus musculus. Briefly: The compound was evaluated for the mouse active Arthus (MAA) reaction activity for peroral screening dose of 150 mg/kg in mouse. The note with it: route oral. The format is functional.
For test [18], the system named is Cavia porcellus. In words: Tested in delayed hypersensitivity skin reaction (DHSR) after subcutaneous administration, activity reported as percent inhibition of erythema/induration of lesion; 9/30. Format: functional. Put shortly: as §2
The test system of test [19] is Mus musculus. Briefly: Inhibition of Mouse active Arthus (MAA) reaction activity was determined for an ip dose of 150 mg/kg in mouse; 21-30%. Format: functional. The note with it: route intraperitoneal.

As for `CN1CCN(CCCN2N=C3/C(=C/c4ccc([S+](C)[O-])cc4)COCC3C2c2ccc([S+](C)[O-])cc2)CC1.O=C(O)/C=C\C(=O)O` (centres undefined), the inhibition in vivo at 150 mg/kg in the test with Mus musculus [1] was under 20%. The Activity in the test with Cavia porcellus [2] was found to be 0.

`COc1ccc(/C=C2\CSCC3C2=NN(CCCN2CCN(C)CC2)C3c2ccc(OC)cc2)cc1.O=C(O)/C=C\C(=O)O` (centres undefined) returned an Activity in the test on Cavia porcellus [3] of 14. The ED50 with Mus musculus [4] worked out at 60 mg/kg. Also, in the test with Mus musculus [1], the inhibition in vivo at 150 mg/kg was over 60%.

As for `CN1CCN(CCCN2N=C3/C(=C/c4ccccc4)CS(=O)(=O)CC3C2c2ccccc2)CC1.O=C(O)/C=C\C(=O)O` (centres undefined), in the test with Cavia porcellus [5], the Activity is on record as 7. In the test on Mus musculus [6], this molecule came in with an inhibition in vivo at 300 mg/kg of 31%. For the same molecule, the inhibition in vivo at 150 mg/kg in the test with Mus musculus [1] is over 60%.

For the molecule `CN1CCN(CCCN2N=C3/C(=C/c4ccccc4)CSCC3C2c2ccccc2)CC1.O=C(O)/C=C\C(=O)O` (centres undefined), the Inhibition with Cavia porcellus [7] was 21%; with Mus musculus [8] it was 41%.

In turn, `CC(C)(C)c1ccc(/C=C2\CS(=O)(=O)CC3C2=NN(CC2CC2)C3c2ccc(C(C)(C)C)cc2)cc1` (centres undefined) had an Activity with Cavia porcellus [9] of 15.

`CSc1ccc(/C=C2\CSCC3C2=NN(C(C)=O)C3c2ccc(SC)cc2)cc1` (centres undefined): the Activity in the test on Cavia porcellus [10] was 2. This molecule also yielded an inhibition in vivo at 150 mg/kg in the test on Mus musculus [11] of 31%.

Turning to `CCCCN1N=C2/C(=C/c3cccnc3)CSCC2C1c1cccnc1` (centres undefined), the Activity in the test with Cavia porcellus [12] is listed as 6. In the test with Mus musculus [1], this molecule displayed an inhibition in vivo at 150 mg/kg of under 20%.

`CN1CCN(CCCN2N=C3/C(=C/c4ccccc4)COCC3C2c2ccccc2)CC1` (centres undefined) came in with an Activity with Cavia porcellus [13] of 22.

Molecule `CC(=O)N1N=C2/C(=C/c3ccccc3)CS(=O)(=O)CC2C1c1ccccc1` (centres undefined) gave an Activity with Cavia porcellus [14] of 8. In the test on Mus musculus [8], the inhibition in vivo at 150 mg/kg is 41%.

As for `CCCN1N=C2/C(=C/c3cccc(C(F)(F)F)c3)CS(=O)(=O)CC2C1c1cccc(C(F)(F)F)c1` (centres undefined), in the test on Cavia porcellus [15], the Activity is reported as 8. In addition, testing at 150 mg/kg with Mus musculus [8] gave an inhibition in vivo of 41%.

In turn, `Cc1ccc(/C=C2\CS(=O)(=O)CC3C2=NN(CC2CC2)C3c2ccc(C)cc2)cc1` (centres undefined) returned an Activity in the test with Cavia porcellus [16] of 15. Also, the inhibition in vivo at 150 mg/kg in the test on Mus musculus [17] is under 20%.

As for `CCCN1N=C2/C(=C/c3ccccc3)COCC2C1c1ccccc1` (centres undefined), the Activity in the test with Cavia porcellus [18] is 9. In the test with Mus musculus [19], this molecule displayed an inhibition in vivo at 150 mg/kg of 21%.

The term inhibition in vivo denotes the change of the read-out against control, counted positive when it falls. What is called Inhibition is the percentage by which the read-out fell short of the control.

The record behind these values is ChEMBL document CHEMBL1122142, “Synthesis and antiinflammatory activity of hexahydrothiopyrano[4,3-c]pyrazoles and related analogues” (J Med Chem, 1982).
